Measurements taken from ChEMBL document CHEMBL1131108, “Phenothiazine inhibitors of trypanothione reductase as potential antitrypanosomal and antileishmanial drugs” (J Med Chem, 1998).

How the values were obtained:
[1] = biological target: T1, Glutathione reductase, mitochondrial (Homo sapiens, UniProt P00390); experiment: Inhibitory activity against human erythrocyte glutathione reductase; '*' indicates No inhibition
T1 sequence (P00390 whole entry): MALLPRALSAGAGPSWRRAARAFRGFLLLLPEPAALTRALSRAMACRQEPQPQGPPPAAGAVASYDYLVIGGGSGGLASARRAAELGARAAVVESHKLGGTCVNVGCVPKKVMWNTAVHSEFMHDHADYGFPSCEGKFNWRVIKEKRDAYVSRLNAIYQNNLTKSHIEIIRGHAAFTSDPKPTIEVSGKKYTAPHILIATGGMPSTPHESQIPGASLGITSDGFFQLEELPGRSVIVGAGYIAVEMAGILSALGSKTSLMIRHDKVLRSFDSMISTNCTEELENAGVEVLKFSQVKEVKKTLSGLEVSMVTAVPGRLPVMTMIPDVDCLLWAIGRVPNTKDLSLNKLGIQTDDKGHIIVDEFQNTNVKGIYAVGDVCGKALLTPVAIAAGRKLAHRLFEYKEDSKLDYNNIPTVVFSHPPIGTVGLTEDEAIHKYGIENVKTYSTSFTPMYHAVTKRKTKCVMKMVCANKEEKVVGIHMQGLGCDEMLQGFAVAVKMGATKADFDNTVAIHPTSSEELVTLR
In short: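 Enzyme was isolated from human erythrocytes and assayed spectrophotometrically at 340 nm under literature conditions. Compounds were tested up to 1 mM, or 0.1 mM where solubility was limited.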

[2] = biological target: T2, Trypanothione reductase (Trypanosoma cruzi, UniProt P28593); experiment: Inhibitory activity against recombinant Trypanosoma cruzi (Trypanosoma cruzi) Trypanothione reductase; settings: read-out: I50
In short: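 Recombinant T. cruzi TR, overexpressed in E. coli JM109 and homogeneous by SDS-PAGE, was used at about 0.3 µg/mL. Assay at 25 °C in 0.02 M HEPES pH 7.25 with 0.15 M KCl, 1 mM EDTA, 0.12 mM trypanothione disulfide and 0.1 mM NADPH, read at 340 nm. I50 came from nonlinear least-squares fitting of velocity versus inhibitor concentration using the linear competitive inhibition equation.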

[3] = species: Mus musculus; experiment: Effective dose against Leishmania donovani (Leishmania donovani) amastigotes in mouse peritoneal macrophages; assay type: functional; settings: read-out: ED50 (the source's name)
In short: (§1)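 Mouse peritoneal macrophages kept on chamber slides in RPMI 1640 with 10% heat-inactivated foetal calf serum, 37 °C, 5% CO2, and infected with L. donovani MHOM/ET/69/L82 amastigotes taken from infected hamster spleens. After 24 h, compounds were added in a 3-fold dilution series in quadruplicate for 5 days. Slides were methanol-fixed and Giemsa-stained, then scored for the proportion of infected macrophages.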

[4] = species: Mus musculus; experiment: Effective dose against Trypanosoma cruzi (Trypanosoma cruzi) trypomastigotes in mouse peritoneal macrophages; assay type: functional; settings: read-out: ED50 (the source's name)
[5] = species: Mus musculus; experiment: Effective dose against Trypanosoma […]) trypomastigotes in mouse peritoneal macrophages; assay type: functional; settings: read-out: ED50 (the source's name)
[6] = species: Mus musculus; experiment: Effective dose against […]; Toxic to the macrophages; assay type: functional
[7] = system: Trypanosoma brucei; experiment: Effective dose against Trypanosoma brucei) bloodstream form trypomastigotes in HMI-9 medium; settings: read-out: ED50 (the source's name)
[8] = species: Mus musculus; experiment: Effective dose against Leishmania donovani (Leishmania donovani) amastigotes in mouse peritoneal macrophages; Toxic to the macrophages; assay type: functional, organism-based
In short: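 Mouse peritoneal macrophages in RPMI 1640 + 10% heat-inactivated FCS, 37 °C, 5% CO2, infected with L. donovani (MHOM/ET/69/L82) amastigotes from infected hamster spleens. Compounds added 24 h post-infection in 3-fold dilutions, quadruplicate, for 5 days. Slides methanol-fixed, Giemsa-stained; proportion of infected macrophages scored.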

[9] = species: Mus musculus; experiment: Effective dose against Trypanosoma cruzi (Trypanosoma cruzi) trypomastigotes in mouse peritoneal macrophages; Toxic to the macrophages; assay type: functional, organism-based
In short: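 T. cruzi (MHOM/BR/00/Y) trypomastigotes from infected L6 rat myoblast cultures infect mouse peritoneal macrophages at 5 parasites:1 macrophage, 37 °C, 5% CO2/air. Compounds in fresh medium 24 h post-infection, 3-fold dilutions, quadruplicate, 3 days. Cultures fixed, Giemsa-stained; proportion of infected macrophages scored.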

[10] = species: Mus musculus; experiment: Effective dose against Trypanosoma uM; assay type: functional
[11] = system: Trypanosoma brucei; experiment: Effective dose against Trypanosoma brucei) bloodstream form trypomastigotes; settings: read-out: ED50 (the source's name)
[12] = biological target: T2, Trypanothione reductase; experiment: Inhibitory activity against recombinant Trypanosoma cruzi (Trypanosoma cruzi) Trypanothione reductase (linear competitive type)
[13] = species: Mus musculus; experiment: Effective dose against Trypanosoma cruzi (Trypanosoma cruzi) trypomastigotes in mouse peritoneal macrophages; Range is 10-30 uM; assay type: functional; settings: read-out: ED50 (the source's name)
[14] = biological target: T2, Trypanothione reductase; experiment: Inhibitory activity against recombinant Trypanosoma cruzi (Trypanosoma cruzi) Trypanothione reductase; No inhibition at 1000 uM
[15] = species: Mus musculus; experiment: Effective dose against Leishmania donovani (Leishmania donovani) amastigotes in mouse peritoneal macrophages; Range is 10-30 uM; assay type: functional; settings: read-out: ED50 (the source's name); in short: as §1
[16] = system: Trypanosoma brucei; experiment: Effective dose against Trypanosoma brucei) bloodstream form trypomastigotes; <3, >1; settings: read-out: ED50 (the source's name)

T2 sequence (P28593 whole entry): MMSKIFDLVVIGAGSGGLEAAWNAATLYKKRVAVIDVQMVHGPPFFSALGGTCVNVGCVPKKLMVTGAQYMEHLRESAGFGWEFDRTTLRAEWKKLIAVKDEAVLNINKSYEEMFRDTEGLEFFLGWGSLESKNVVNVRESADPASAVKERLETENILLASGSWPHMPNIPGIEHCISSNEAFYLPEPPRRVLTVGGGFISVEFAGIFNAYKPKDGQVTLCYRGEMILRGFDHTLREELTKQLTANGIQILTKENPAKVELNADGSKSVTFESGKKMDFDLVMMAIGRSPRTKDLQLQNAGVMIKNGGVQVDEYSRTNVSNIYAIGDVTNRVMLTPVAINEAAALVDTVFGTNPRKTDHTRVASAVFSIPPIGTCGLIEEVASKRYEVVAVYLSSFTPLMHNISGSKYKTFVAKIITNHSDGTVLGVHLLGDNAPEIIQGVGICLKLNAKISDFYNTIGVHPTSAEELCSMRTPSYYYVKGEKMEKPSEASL

Compound	I50 [1]	IC50 [2]	EC50 [3]	EC50 [4]	further results
CN(C)C(C)(C)CN1c2ccccc2Sc2ccccc21	Not Active	1180 µM	–	–	–
C/C(=N\OCc1ccccc1)c1ccc2c(c1)N(CCCN(C)C)c1cc(Cl)ccc1S2	–	199 µM	6.78 µM	> 30 µM	EC50 [5]: 3.5 µM
COC(=O)c1ccc2c(c1)N(CCCN(C)C)c1ccccc1S2	Not Active	348 µM	–	–	–
CC(=O)c1ccc2c(c1)N(C(C)=O)c1ccccc1S2	Not Active	2810 µM	–	–	–
O=C(CCC(=O)N1c2ccccc2Sc2ccc(Cl)cc21)NNc1ccccc1	–	151 µM	34.2 µM	–	ED50 [6]: Toxic; EC50 [7]: 15.2 µM
CC(=O)c1ccc2c(c1)N(CCCN(C)C)c1ccccc1S2 [ACEPROMAZINE]	–	502 µM	–	–	ED50 [8]: Toxic; EC50 [7]: 6.42 µM; ED50 [9]: Toxic
CN(C)CCCN1c2ccccc2[S+]([O-])c2ccc(Cl)cc21 (stereo not given) [CHLOROPROMAZINE SULFOXIDE]	Not Active	76.6 µM	–	–	–
O=C(CNc1ccccc1)N1c2ccccc2Sc2ccc(Cl)cc21	–	256 µM	–	–	–
CCN(CC)CCCCCC(=O)N1c2ccccc2Sc2ccc(Cl)cc21	–	457 µM	–	–	–
CN(C)CCN1c2ccccc2Sc2ccc(Cl)cc21 [CHOLRPHENETHAZINE]	Not Active	150 µM	–	–	–
CO/N=C(/C)c1ccc2c(c1)N(CCCN(C)C)c1ccccc1S2	–	351 µM	> 30 µM	> 30 µM	ED50 [10]: 10 µM
N=C(N)CCN1c2ccccc2Sc2ccccc21	–	992 µM	–	–	–
NCCCN1c2ccccc2Sc2ccccc21	Not Active	1410 µM	3.3 µM	54.9 µM	EC50 [11]: 3.83 µM
O=C(CCl)N1c2ccccc2Sc2ccc(Cl)cc21	–	862 µM	–	–	–
CNCCCN1c2ccccc2Sc2ccc(Cl)cc21 [NOR1-CHLORPROMAZINE]	Not Active	126 µM	–	–	–
O=C(O)CCC(=O)N1c2ccccc2Sc2ccc(Cl)cc21	–	1480 µM	–	–	–
CN1CCN(CCCN2c3ccccc3Sc3ccc(C(F)(F)F)cc32)CC1 [TRIFLUOPERAZINE]	Not Active	72 µM	–	–	Ki [12]: 23 µM
CC(=O)c1ccc2c(c1)N(CCCN(C)C)c1cc(Cl)ccc1S2	–	175 µM	12.1 µM	> 30 µM	EC50 [7]: 1.29 µM
CCCCCC(=O)c1ccc2c(c1)N(CCCN(C)C)c1ccccc1S2	–	171 µM	–	–	EC50 [7]: > 30 µM
CNCCCN1c2ccccc2Sc2ccccc21	Not Active	1030 µM	–	–	–
CCN(CC)CCCC(=O)N1c2ccccc2Sc2ccc(Cl)cc21	–	320 µM	–	–	–
CN(C)CCCN1c2ccccc2Sc2ccc(COc3ccc(C(C)(C)C)cc3)cc21	Not Active	161 µM	> 30 µM	> 30 µM	EC50 [11]: > 30 µM
CC(CN1c2ccccc2Sc2ccccc21)N(C)C (stereo not given) [PROMETHAZINE]	Not Active	271 µM	–	–	Ki [12]: 216 µM
CCN(CC)CCC(=O)N1c2ccccc2Sc2ccc(Cl)cc21 [CHLORACYZINE]	–	802 µM	–	–	–
CC(=O)c1ccc2c(c1)N(CCCN(C)C)c1cc(C(C)=O)ccc1S2	–	472 µM	> 30 µM	> 30 µM	ED50 [10]: 10 µM
CCCN1CCN(CCCN2c3ccccc3Sc3ccc(Cl)cc32)CC1	Not Active	95.5 µM	–	–	Ki [12]: 18.7 µM

Compound	I50 [1]	IC50 [2]	EC50 [3]	EC50 [4]	further results
CN(C)CCCN1c2ccccc2Sc2ccc(CO)cc21	Not Active	1190 µM	–	–	–
OCCN1CCN(CCCN2c3ccccc3Sc3ccc(C(F)(F)F)cc32)CC1 [FLUPHENAZINE]	Not Active	73.7 µM	> 30 µM	> 30 µM	EC50 [11]: > 30 µM; Ki [12]: 21.2 µM
CC(=O)c1ccc2c(c1)N(C(C)=O)c1cc(Cl)ccc1S2	–	402 µM	> 30 µM	> 30 µM	EC50 [7]: > 30 µM
CN(C)CCCN1c2ccccc2Sc2ccc(/C=N/O)cc21	–	145 µM	> 30 µM	–	EC50 [13]: 10 µM; EC50 [7]: 7.35 µM
O=C(CCC(=O)N1c2ccccc2Sc2ccc(Cl)cc21)NCc1ccccc1	–	188 µM	> 30 µM	> 30 µM	EC50 [7]: > 30 µM
O=C(CBr)N1c2ccccc2Sc2ccc(Cl)cc21	–	251 µM	5.97 µM	–	EC50 [13]: 10 µM; EC50 [7]: 0.97 µM
c1ccc2c(c1)Nc1ccccc1S2 [PHENOTHIAZINE]	–	–	–	–	I50 [14]: No inhibition
CCN(CC)CC(=O)N1c2ccccc2Sc2ccc(Cl)cc21	–	829 µM	–	–	–
CCCC(=O)N1c2ccccc2Sc2ccc(Cl)cc21	–	95 µM	> 30 µM	> 30 µM	EC50 [7]: > 30 µM
CN(C)CCCN1c2ccccc2Sc2ccc(C(=O)O)cc21	Not Active	3910 µM	–	–	–
CC(=O)N1c2ccccc2Sc2ccc(C(=O)CCl)cc21	–	436 µM	–	–	–
CN(C)CCCN1c2ccccc2Sc2ccc(Cl)cc21 [CHLORPROMAZINE]	Not Active	35.4 µM	4.9 µM	> 10 µM	EC50 [11]: 3.69 µM; Ki [12]: 10.8 µM
C/C(=N/OCc1ccccc1)c1ccc2c(c1)N(CCCN(C)C)c1ccccc1S2	–	204 µM	16.5 µM	> 30 µM	EC50 [5]: 1.56 µM
CCCC(=O)c1ccc2c(c1)N(CCCN(C)C)c1ccccc1S2	–	301 µM	–	> 30 µM	EC50 [15]: 10 µM; EC50 [7]: 3.26 µM
CC(=O)c1ccc2c(c1)N(C(C)=O)c1cc(C(C)=O)ccc1S2	–	49.1 µM	> 30 µM	> 30 µM	EC50 [7]: > 30 µM
CN(C)CCCN1c2ccccc2Sc2ccccc21 [PROMAZINE]	Not Active	108 µM	–	–	Ki [12]: 59.1 µM
CC(CN(C)C)CN1c2ccccc2Sc2ccccc21 (stereo not given) [METHYLPROMAZINE]	Not Active	249 µM	–	–	Ki [12]: 127 µM
CN(C)CCCN1c2ccccc2Sc2ccc(CN)cc21	–	219 µM	–	–	ED50 [8]: Toxic; EC50 [7]: 0.37 µM; ED50 [9]: Toxic
NCCCN1c2ccccc2Sc2ccc(Cl)cc21 [NOR2-CHLORPROMAZINE]	Not Active	139 µM	10 µM	5.9 µM	EC50 [16]: < 3 µM
CN(C)CCCN1c2ccccc2Sc2c(Cl)cccc21	Not Active	765 µM	48.4 µM	29.5 µM	EC50 [11]: 3.01 µM
CN(C)CCCN1c2ccccc2Sc2ccc(C(F)(F)F)cc21 [TRIFLUPROMAZINE]	Not Active	110 µM	–	–	EC50 [11]: 3.2 µM; Ki [12]: 30.2 µM
CCN(CC)CCN1c2ccccc2Sc2ccc(Cl)cc21	Not Active	81.3 µM	–	–	–
N=C(N)CCN1c2ccccc2Sc2ccc(Cl)cc21	–	307 µM	–	–	–
CCC(=O)c1ccc2c(c1)N(CCCN(C)C)c1ccccc1S2	–	357 µM	> 30 µM	> 30 µM	EC50 [7]: 10.1 µM
CN(C)CCCN1c2ccccc2Sc2ccc(C(N)=O)cc21	Not Active	458 µM	–	–	–
